Data on 2 substances can be found in ChEMBL document CHEMBL1129059, “Antitumor properties of some 2-[(dimethylamino)methyl]phenylgold(III) complexes” (J Med Chem, 1996).

“And” between values parts separate entries of the source, which are not always exact repeats. Equal values may be shown once.

Data set [1] deals with Mus musculus. Nature of the data set: Compound was evaluated for antitumor activity (RTV) in HT1376 carcinoma Xenograft, at a dosage 17.5 mg/kg on day 28. On the set-up: dose 17.5 mg/kg. Format: functional, organism-based. An outline of the steps: (§1)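 HT1376 tumor fragments implanted subcutaneously in nude mice flanks; mice with established palpable tumors randomized into groups of 6 (controls 10). Compounds given intraperitoneally as suspensions in 0.5% carboxymethylcellulose in 0.9% saline, on days 0, 7, 14 and 21. Tumor dimensions on days 0, 7, 14, 21, 28. RTV = 100(mean tumor volume at assessment)/(mean start volume).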

Data set [2] deals with Mus musculus. As to the kind of experiment: Compound was evaluated for antitumor activity (T/C) in HT1376 carcinoma Xenograft, at a dosage 35 mg/kg on day 7. The format is functional, organism-based. On the set-up: dose 35 mg/kg. An outline of the steps: (§2)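 Nude mice carrying subcutaneous flank HT1376 fragments; treatment began once tumors were established and palpable, randomized into groups of 6 treated and 10 control mice. Dosing was ip as a suspension in 0.5% carboxymethylcellulose in 0.9% saline on days 0, 7, 14 and 21, at the MTD and two 2-fold dilutions. Tumors were measured on days 0-28. RTV = 100(mean volume at assessment)/(mean start volume); T/C = treated RTV/control RTV.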

Data set [3] deals with Mus musculus. Nature of the data set: Compound was evaluated for antitumor activity (T/C) in HT1376 carcinoma Xenograft, at a dosage 8.75 mg/kg on day 14. On the set-up: dose 8.75 mg/kg. Format: functional, organism-based. Put shortly: as §2
The test system of data set [4] is Mus musculus. As to the kind of experiment: Compound was evaluated for antitumor activity (RTV) in HT1376 carcinoma Xenograft, at a dosage 8.75 mg/kg on day 7. More on the design: dose 8.75 mg/kg. The format is functional, organism-based. An outline of the steps: as §1
The test system of data set [5] is Mus musculus. As to the kind of experiment: Compound was evaluated for antitumor activity (RTV) in HT1376 carcinoma Xenograft, at a dosage 35 mg/kg on day 7. Format: functional, organism-based. More on the design: dose 35 mg/kg. Put shortly: as §1
The test system of data set [6] is Mus musculus. Nature of the data set: Compound was evaluated for antitumor activity (RTV) in HT1376 carcinoma Xenograft, at a dosage 8.75 mg/kg on day 21. The format is functional, organism-based. On the set-up: dose 8.75 mg/kg. Put shortly: as §1
The subject of data set [7] is Mus musculus. Nature of the data set: Compound was evaluated for antitumor activity (T/C) in HT1376 carcinoma Xenograft, at a dosage 35 mg/kg on day 14. Format: functional, organism-based. More on the design: dose 35 mg/kg. Put shortly:
as §2

Data set [8] deals with Mus musculus. Nature of the data set: Compound was evaluated for antitumor activity (T/C) in HT1376 carcinoma Xenograft, at a dosage 8.75 mg/kg on day 7. Format: functional, organism-based. More on the design: dose 8.75 mg/kg. An outline of the steps: as §2
Data set [9] deals with Mus musculus. Nature of the data set: Compound was evaluated for antitumor activity (RTV) in HT1376 carcinoma Xenograft, at a dosage 17.5 mg/kg on day 7. The format is functional, organism-based. More on the design: dose 17.5 mg/kg. Put shortly: as §1
Data set [10] has as its system Mus musculus. As to the kind of experiment: Compound was evaluated for antitumor activity (T/C) in HT1376 carcinoma Xenograft, at a dosage 17.5 mg/kg on day 7. Format: functional, organism-based. More on the design: dose 17.5 mg/kg. An outline of the steps:
(§3)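 Subcutaneous HT1376 xenografts in nude mice, 6 per treated group and 10 controls. Intraperitoneal dosing as suspensions in 0.5% carboxymethylcellulose/0.9% saline on days 0, 7, 14, 21; tumors measured weekly to day 28. T/C = RTV of treated group / RTV of untreated control group; significance by t-test at the 5% level.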

For data set [11], the system named is Mus musculus. Nature of the data set: Compound was evaluated for antitumor activity (T/C) in HT1376 carcinoma Xenograft, at a dosage 17.5 mg/kg on day 28. Format: functional, organism-based. On the set-up: dose 17.5 mg/kg. An outline of the steps:
as §3

Data set [12] has as its system Mus musculus. Nature of the data set: Compound was evaluated for antitumor activity (T/C) in HT1376 carcinoma Xenograft, at a dosage 35 mg/kg on day 21. The format is functional, organism-based. More on the design: dose 35 mg/kg. Put shortly:
as §2

Data set [13] deals with Mus musculus. Nature of the data set: Compound was evaluated for antitumor activity (T/C) in HT1376 carcinoma Xenograft, at a dosage 8.75 mg/kg on day 21. Format: functional, organism-based. On the set-up: dose 8.75 mg/kg. Put shortly:
as §2

Data set [14] is described as follows: Range is evaluated. (Highest IC50/Lowest IC50). Format: functional.
Data set [15] deals with Mus musculus. Nature of the data set: Compound was evaluated for antitumor activity (RTV) in HT1376 carcinoma Xenograft, at a dosage 8.75 mg/kg on day 28. Format: functional, organism-based. On the set-up: dose 8.75 mg/kg. An outline of the steps:
as §1

The subject of data set [16] is Mus musculus. As to the kind of experiment: Compound was evaluated for antitumor activity (RTV) in HT1376 carcinoma Xenograft, at a dosage 17.5 mg/kg on day 14. More on the design: dose 17.5 mg/kg. Format: functional, organism-based. An outline of the steps:
as §1

Data set [17] deals with Mus musculus. As to the kind of experiment: Compound was evaluated for antitumor activity (T/C) in HT1376 carcinoma Xenograft, at a dosage 17.5 mg/kg on day 14. The format is functional, organism-based. More on the design: dose 17.5 mg/kg. Put shortly: as §3
In data set [18] the test system is Mus musculus. As to the kind of experiment: Compound was evaluated for antitumor activity (RTV) in HT1376 carcinoma Xenograft, at a dosage 35 mg/kg on day 14. More on the design: dose 35 mg/kg. The format is functional, organism-based. An outline of the steps:
as §1

The subject of data set [19] is Mus musculus. As to the kind of experiment: Compound was evaluated for antitumor activity (RTV) in HT1376 carcinoma Xenograft, at a dosage 17.5 mg/kg on day 21. The format is functional, organism-based. More on the design: dose 17.5 mg/kg. An outline of the steps:
as §1

Data set [20] deals with Mus musculus. As to the kind of experiment: Compound was evaluated for antitumor activity (T/C) in HT1376 carcinoma Xenograft, at a dosage 35 mg/kg on day 28. The format is functional, organism-based. On the set-up: dose 35 mg/kg. Put shortly: as §2
For data set [21], the system named is Mus musculus. Nature of the data set: Compound was evaluated for antitumor activity (RTV) in HT1376 carcinoma Xenograft, at a dosage 8.75 mg/kg on day 14. Format: functional, organism-based. On the set-up: dose 8.75 mg/kg. An outline of the steps: as §1
Data set [22] has as its system Mus musculus. Nature of the data set: Compound was evaluated for antitumor activity (RTV) in HT1376 carcinoma Xenograft, at a dosage 35 mg/kg on day 21. Format: functional, organism-based. On the set-up: dose 35 mg/kg. An outline of the steps:
as §1

Data set [23] relates to Mus musculus. As to the kind of experiment: Compound was evaluated for antitumor activity (RTV) in HT1376 carcinoma Xenograft, at a dosage 35 mg/kg on day 28. The format is functional, organism-based. More on the design: dose 35 mg/kg. Put shortly:
as §1

For data set [24], the system named is Mus musculus. Nature of the data set: Compound was evaluated for antitumor activity (T/C) in HT1376 carcinoma Xenograft, at a dosage 17.5 mg/kg on day 21. The format is functional, organism-based. More on the design: dose 17.5 mg/kg. An outline of the steps:
as §3

Data set [25] deals with Mus musculus. As to the kind of experiment: Compound was evaluated for antitumor activity (T/C) in HT1376 carcinoma Xenograft, at a dosage 8.75 mg/kg on day 28. Format: functional, organism-based. More on the design: dose 8.75 mg/kg. An outline of the steps:
as §2

Another data set relates to SW-620. As to the kind of experiment: Compound was tested for in vitro growth inhibition of primary panel tumor cell line SW620. The format is functional, cell-based, Homo sapiens. Put shortly: (§4)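 Primary-panel lines kept in L15, RPMI 1640 plus pyruvate, or MEM, each with 10% FBS. Cells were seeded at 5×10^4–10^5 cells/mL, preincubated 24 h, then exposed 4 h to 0–200 μg/mL from a 2 mg/mL stock in 10% DMA/PBS. After washout and 72 h further growth, cells were read by SRB. IC50 was the concentration giving 50% survival versus untreated controls.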

The test system of data set [26] is CH1. As to the kind of experiment: Compound was tested for in vitro growth inhibition of Ovarian carcinoma cell line panel CH1. The format is functional, cell-based. Put shortly: (§5)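 Ovarian lines grown as monolayers in DMEM with 10% FBS, insulin, hydrocortisone and L-glutamine under 6% CO2. Cells were seeded at 3–5 × 10³/well and left to attach overnight. Compounds were freshly dissolved in DMA or water and applied for 96 h in quadruplicate wells. Growth was measured by SRB and reported as IC50.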

In data set [27] the test system is A2780. Nature of the data set: Compound was tested for in vitro growth inhibition of Ovarian carcinoma cell line panel A2780. Format: functional, cell-based, Homo sapiens. An outline of the steps:
as §5

Data set [28] is described as follows: Solubility at 25 degrees Celsius in 1-Octanol. Format: physicochemical. Put shortly: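 A sample was tumbled in 1-octanol at 25 °C for 24 h and filtered. An aliquot was evaporated and the residue taken up in dilute aqua regia. Gold content was determined as for the aqueous samples, with indium as internal standard.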
Data set [29] relates to SK-OV-3. Nature of the data set: Compound was tested for in vitro growth inhibition of Ovarian carcinoma cell line panel SK-OV-3. Format: functional, cell-based, Homo sapiens. An outline of the steps:
as §5

The next data set has as its system SW 1116. As to the kind of experiment: Compound was tested for in vitro growth inhibition of primary panel tumor cell line SW1116. Format: functional, cell-based, Homo sapiens. An outline of the steps: as §4
A further data set has as its system HT-1376. Nature of the data set: Compound was tested for in vitro growth inhibition of primary panel tumor cell line HT1376. Format: functional, cell-based, Homo sapiens. Put shortly: as §4
Data set [30] relates to A2780. As to the kind of experiment: Compound was tested for in vitro growth inhibition of Ovarian carcinoma cell line panel A2780-R. The format is functional, cell-based, Homo sapiens. Put shortly: as §5
The next data set concerns HT-29. As to the kind of experiment: Compound was tested for in vitro growth inhibition of primary panel tumor cell line HT-29/219. The format is functional, cell-based, Homo sapiens. An outline of the steps: as §4
A further data set relates to ZR-75-1. Nature of the data set: Compound was tested for in vitro growth inhibition of primary panel tumor cell line ZR-75-1. Format: functional, cell-based, Homo sapiens. Put shortly:
as §4

The test system of data set [31] is SK-OV-3. Nature of the data set: Compound was tested for in vitro growth inhibition of primary panel tumor cell lines SK-OV-3. Format: functional, cell-based, Homo sapiens. Put shortly: as §4
Data set [32] in a line: Solubility at 25 degrees Celsius in water. The format is physicochemical. Conditions: buffer. An outline of the steps:
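5–10 mg sample was tumbled in 5.0 mL water at 25 °C for 24 h and filtered. The solution was diluted as needed and gold was quantified with 1 ppm indium as internal standard.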

The test system of the next data set is HX62 cell line. As to the kind of experiment: Compound was tested for in vitro growth inhibition of Ovarian carcinoma cell line panel HX62. Format: functional, cell-based, Homo sapiens. Put shortly: as §5
Data set [33] deals with CH1. As to the kind of experiment: Compound was tested for in vitro growth inhibition of Ovarian carcinoma cell line panel CH1-R. Format: functional, cell-based. Put shortly: as §5

For “Malonato[2-(dimethylamino)methyl]phenyl-C,N]gold-(III)”, the RTV in the data set with Mus musculus [1] was determined as 802; in the data set on Mus musculus [4] it was 264; in the data set with Mus musculus [5], 210; in the data set on Mus musculus [6], 894; with Mus musculus [9], 266; in the data set on Mus musculus [15] it was 1230. The RTV is 451 in the data set on Mus musculus [16]; 292 in the data set with Mus musculus [18]; 699 with Mus musculus [19]; 513 in the data set with Mus musculus [21]; 488 with Mus musculus [22]; 816 in the data set with Mus musculus [23]. The T/C in the data set on Mus musculus [2] is 0.8; with Mus musculus [3], 1; in the data set on Mus musculus [7], 0.57; in the data set with Mus musculus [8], 1; with Mus musculus [10], 1.01; with Mus musculus [11], 0.76. The T/C with Mus musculus [12] was determined as 0.58; with Mus musculus [13], 1.06; in the data set with Mus musculus [17], 0.88; with Mus musculus [20], 0.77; with Mus musculus [24], 0.83; in the data set with Mus musculus [25], 1.17. Also, the Range in data set [14] was 7.3 and 11.1.

On to “Oxalato[2-(dimethylamino)methyl]phenyl-C,N]gold-(III) Hemihydrate”, for which the IC50 in the data set with SW-620 was determined as 205 µM; with CH1 [26], 11 µM; with A2780 [27], 3.7 µM; with SK-OV-3 [29], 42 µM; with SW 1116, 215 µM; with HT-1376 it was 10 µM. For the same substance, the IC50 with A2780 [30] was determined as 35 µM; in the data set with HT-29 it was 19 µM; in the data set on ZR-75-1 it was 41 µM; with SK-OV-3 [31], 10 µM; with HX62 cell line, 30 µM; in the data set with CH1 [33], 13 µM. Moreover, the Solubility in data set [28] is 170 µM; in [32], 430 µM.
